Article PMC4739608 (The Journal of Cell Biology, 2016)

What was measured:
[1] = tested on: NIH3T3 cells; assay: Immunofluorescence of IACs in NIH3T3 cells; format: cell-based, mouse; settings: NIH3T3 on FN, 3 µM FAK [i] or 10 µM PF228, 1 h
[2] = tested on: HFF cells; assay: Immunofluorescence of IACs in HFF cells; format: cell-based, human; settings: HFFs prespread on FN, 3 µM FAK [i] or 10 µM PF228, 1 h
Summary of the method: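 Cells were grown on FN-coated (10 µg/ml) coverslips or glass-bottom dishes. HFFs were spread on FN for 1 h before inhibitor or DMSO was added. Cells were fixed in 4% paraformaldehyde for 7 min, then permeabilized with 0.5% Triton X-100 for 10 min. Primary antibodies were applied for 1 h and secondaries for 30 min, in 2% BSA at RT. Stained areas >10 pixels were normalized to total cell area, with count and size per cell.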

[3] = tested on: consensus adhesome proteins; settings: three other studies; ref Horton et al., 2015b; cited from earlier work
[4] = tested on: HFF cells; assay: Crystal violet proliferation assay; format: cell-based, human; settings: up to 4 d, total cell number by crystal violet

## CS(=O)(=O)c1cccc(CNc2nc(Nc3ccc4c(c3)CCC(=O)N4)ncc2C(F)(F)F)c1 [PF228]
[1]
  FAK^Y397 levels by immunofluorescence: reduction of FAK^Y397 levels
  vinculin- or paxillin-containing IACs: did not affect
[2]
  FAK^Y397 levels by immunofluorescence: significantly reduced
  area and numbers of vinculin- or paxillin-containing IACs, and the actin cytoskeleton: unaffected

## Cc1ccc2c(c1)C(=O)C1(O)CCN(c3ccccc3)C1=N2 (stereo not drawn) [blebbistatin]
[3]
  consensus adhesome proteins, mean fold decrease upon blebbistatin treatment: 2.1 fold

## CN1CCN(CCOc2cc(OC3CCOCC3)c3c(Nc4c(Cl)ccc5c4OCO5)ncnc3c2)CC1 [Src [i], N-(5-chloro-1,3-benzodioxol-4-yl)-7-[2-(4-methylpiperazin-1-yl)ethoxy]-5-(tetrahydro-2H-pyran-4-yloxy)quinazolin-4-amine]
[4]
  inhibition of proliferation relative to DMSO: 30%
